# Screens as filed in PubChem.
# The list is not random: actives were taken first. Their share in the collection is about 1.9%.
# CHRM5 agonist: CHRM5 agonism in calcium assay; AID 624037; CHO-K1 hM5 cells, Fluo-8 calcium fluorescence; 0% DMSO wells, 100% maximal acetylcholine response; 0.19% of 360,000 active; activation, % at 3 µM;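 active = activation above the run's mean over test compounds plus 3 SD, cut at about 23% in these data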;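 also: signal is peak over basal fluorescence ratio across the kinetic read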
# M4 PAM: potentiates acetylcholine response at human M4 receptor; P08173; CHO-K1 hM4/Gqi5, Fluo-8 calcium fluorescence, ACh EC20; 0% = ACh EC20, 100% = maximal ACh; activation, % at 3 µM; 0.4% of 360,000 active; AID 624126;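 active = activation above its plate's cutoff, the mean activation of sample wells plus 3 SD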
# Target sequence (P08173 whole entry, looked up): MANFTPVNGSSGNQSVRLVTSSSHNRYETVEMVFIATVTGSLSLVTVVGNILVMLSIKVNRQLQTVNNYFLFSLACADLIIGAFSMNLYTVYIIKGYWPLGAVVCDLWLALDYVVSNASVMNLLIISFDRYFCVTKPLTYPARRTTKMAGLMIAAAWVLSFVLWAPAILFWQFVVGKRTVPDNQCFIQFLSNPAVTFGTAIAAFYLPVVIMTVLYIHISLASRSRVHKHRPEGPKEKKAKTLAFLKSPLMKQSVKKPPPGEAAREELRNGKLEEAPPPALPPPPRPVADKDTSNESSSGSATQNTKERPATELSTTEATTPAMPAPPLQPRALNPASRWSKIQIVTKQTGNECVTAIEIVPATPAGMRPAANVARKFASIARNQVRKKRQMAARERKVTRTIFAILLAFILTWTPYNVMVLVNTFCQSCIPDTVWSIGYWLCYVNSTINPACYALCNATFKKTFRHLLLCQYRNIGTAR
# M4 antag: blocks acetylcholine activation of human M4 receptor | AID 624125 | 0.73% of 360,000 active | CHO-hM4 cells, ACh EC80, Fluo-8 calcium fluorescence | P08173 | inhibition, % at 3 µM;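 active = inhibition above its plate's cutoff, the mean inhibition of sample wells plus 3 SD, cut at about 27% in these data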;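 also: 0% = acetylcholine EC80 with DMSO and 100% = DMSO without agonist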
# CHRM5 PAM: potentiates acetylcholine response at human M5 receptor; activation, % at 3 µM; 0.3% of 360,000 active; CHO-K1 hM5, Fluo-8 calcium, ACh EC20 PAM; 0% = ACh EC20, 100% = ACh EC100; P08912;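 active = activation above the run cutoff, the mean activation of all test compounds plus 3 SD, cut at about 18% in these data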
#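 Assay system: CHO-K1 hM5 cells / Incubation: Fluo-8 loading 80 min at 37 °C plus 30 min room temperature / Technique: Fluo-8 calcium dye fluorescence, kinetic read / Repeats: single replicate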
# M5 antag: blocks acetylcholine activation of human M5 receptor. P08912. CHO-hM5 cells, Fluo-8 calcium fluorescence, ACh EC80. inhibition, % at 3 µM. 0.59% of 360,000 active;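 active = inhibition above a per-plate cutoff, the mean of that plate's test compounds plus 3 SD, cut at about 27% in these data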;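 also: 0% = acetylcholine EC80 with DMSO and 100% = DMSO without agonist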
# CHRM4 agonist: CHRM4 agonism in calcium assay; P08173; CHO-K1 hM4/Gqi5, Fluo-8 calcium fluorescence; vehicle 0%, full acetylcholine response 100%; activation, % at 3 µM; 0.14% of 360,000 active; AID 624127;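 active = activation above the run mean over all test wells plus 3 SD, cut at about 32% in these data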;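 also: peak over basal fluorescence ratio per well then scaled between controls; 0% = DMSO wells and 100% = acetylcholine at EC100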
# * hit, by the source's call.
SMILES,CHRM5 agonist,M4 PAM,M4 antag,CHRM5 PAM,M5 antag,CHRM4 agonist
CCN(CC(=O)Nc1c(F)cccc1F)C(=O)c1ccc(OCC(=O)N2CCOCC2)c(OC)c1,5,6,-9,1,1,1
CCCCNC(=O)C(NC(=O)c1ccc(=O)[nH]c1)C(=O)c1ccccc1 (stereo not drawn),-2,2,6,-10,8,1
CC1CCN(CCNC(=S)Nc2ccc(Cl)cc2)CC1,-7,-12,3,5,-7,4
Cc1cc(C)cc(C(=O)NCC(=O)OCC(=O)NCC(F)(F)F)c1,1,2,12,18*,-9,1
Cc1oc2c(CN3CCCC3)c(O)ccc2c(=O)c1-c1ccc(Cl)cc1,-1,-19,70*,-1,-1,2
Cn1c2ccccc2c2cnn(CC(=O)N3CCCCC3)c(=O)c21,0,4,5,-3,5,2
CCN1/C(=C/c2ccc3ccccc3[n+]2CCCS(=O)(=O)[O-])C=Cc2cc(C)ccc21,-2,-1,3,-6,14,0
COc1ccc(S(=O)(=O)N2CC3CCCN3c3ccc(C(F)(F)F)cc32)cc1 (stereo not drawn),-2,-15,30*,-6,1,0
C/C(CC1CC(COCC(C)C)OC1=O)=N\Nc1nc(-c2ccccc2)cs1 (stereo not drawn),0,-1,30*,-2,1,1
CCOC(=O)c1c(NC(=O)CN(CC)CC)sc2c1CCN(C(=O)OCC)C2,2,7,-3,-8,16,0
C[C@@H]1CN([C@@H](C)CO)C(=O)CCCn2nncc2CO[C@H]1CN(C)Cc1ccc(Oc2ccccc2)cc1,-3,-12,31*,-1,4,0
O=C(c1ccc(C#CC2(O)CCCCC2)cc1)N1CCN(Cc2ccccc2)CC1,-1,-4,3,-4,-4,7
COc1ccc(S(=O)(=O)N2CCc3ccccc32)cc1C(=O)Nc1ccc(C(N)=O)cc1,-3,-8,4,-37,37*,10
CC1=C(C(=O)OCC2CCCO2)C(c2ccsc2)C2=C(CCCC2=O)N1 (stereo not drawn),5,4,-8,-2,9,1
Cc1ccc(C)c(N2C(=O)CN=C2Nc2ccccc2Cl)c1,0,22*,0,14,-12,1
COc1cccc(C(C(=O)NC2CCCC2)N(Cc2ccc(C)cc2)C(=O)c2ccco2)c1OC (stereo not drawn),-4,15,10,28*,-4,1
Cc1cc(C)c(-c2c(O)c3cccc4c3n(c2=O)CCC4)c(C)c1,-6,-3,0,-1,-1,0
CCCCCCCCCC[n+]1cccc(C(=O)N(CC)CC)c1,-10,-17,44*,-15,8,0
CCCCCC[N+](C)(C)CC/C=C1/c2ccccc2Sc2ccc(Cl)cc21,-18,-59,99*,-33,99*,-1
Cc1ccc(C(=O)NNC(=O)c2ccc(S(=O)(=O)N(C)c3ccccc3)cc2)cc1,1,2,-9,1,-5,3
CCN(Cc1ccccc1)C(=O)C1CCN(C(=O)Nc2ccccc2)CC1,-1,2,3,-7,18,2
O=C(CN1C(=O)COc2ccccc21)NCc1ccc(C(=O)O)cc1,3,10,28*,-5,3,2
CCC(=O)N1CCC1(C)C(=O)Nc1nccs1 (stereo not drawn),0,-4,-8,-1,-7,0
O=C(CNC(=O)N1CC(=O)Nc2ccccc21)NCCc1cccc(F)c1,-2,19*,-8,6,-4,1
Cc1c(C(=O)C(=O)NCc2ccco2)c2ccccc2n1C,3,7,5,-1,2,3
SMILES,CHRM5 agonist,M4 PAM,M4 antag,CHRM5 PAM,M5 antag,CHRM4 agonist
COC(=O)c1ccc2nc(-c3cccc(Br)c3)c(Cc3ccsc3)n2c1,1,21*,-15,1,-10,0
Cc1ccccc1NC(=O)CSc1nnnn1C,-2,5,-4,1,1,0
CCCC(=O)Nc1ccc2c(c1)nc1n2CCN(C2CCCCC2)C1,-3,-1,-10,2,5,1
Cc1ccc(N2CCCn3c2cc(C)c(C#N)c3=O)cc1Cl,-1,38*,1,6,-5,1
CCCCC/C=C/C1=CC(=O)C[C@H](c2ccc(OC)cc2)C1,3,3,-6,0,4,0
O=C(COC(=O)c1cc[n+]([O-])cc1)Nc1cccc(F)c1,-3,10,-4,0,-1,1
CN(C)CC(=O)N1c2ccccc2Sc2ccc(Cl)cc21,-10,-20,68*,-19,95*,1
C=CCN1C(=O)C(Cc2ccc(SC(F)F)cc2)SC1=Nc1ccc(C(=O)O)cc1 (stereo not drawn),-7,7,-10,-10,27*,8
O=C(Cn1c(=O)n(-c2cccc(Cl)c2)c(=O)n1CC(=O)N1CCCCC1)N1CCCCC1,-2,18,2,-2,2,1
CCc1ccc(OCCCCN(C)Cc2ccccc2)cc1,-15,-16,30*,-6,18,1
O=C(NC(=S)N1CCCC1)c1ccc(Cl)cc1,-3,6,-11,-7,12,1
Cc1nn(CC(=O)NCCCc2ccccc2)c(=O)c2cccn12,0,1,-7,0,-2,1
Cc1ccccc1NC(=O)CCN1CCc2ccccc2C1,-6,5,-8,-1,5,2
CC1(C)N=C(N)N=C(N)N1c1ccc(CCCCc2ccccc2)cc1,-4,-9,9,-20,41*,0
O=C(Nc1ccccc1C(=O)Nc1nnc(C(F)(F)F)s1)c1ccccc1,1,-4,-10,-24,36*,10
CC1(NC(=O)CC(c2ccccc2)(c2ccccc2)c2ccccc2)CCN(CCCc2ccccc2)C1=O (stereo not drawn),-3,3,-2,-11,1,1
Cc1ccc(S(=O)(=O)Nc2ccc3cn[nH]c3c2)c(C)c1,12,0,0,-5,4,6
CSc1cccc(NC(=O)CCCNC(=O)c2ccc(Cl)cc2)c1,-3,5,6,-4,10,4
CCOC(=O)N/N=C(/c1ccccc1)C1CCCCC1,-3,12,-6,4,-9,1
O=C(NCc1ccccc1)c1ccc(F)c(F)c1,1,20*,2,6,-15,4
C#CCOCCOCCOCCNc1nc(N2CCN(C(=O)C([C@@H](C)O)n3cc([C@@H](N)CCCCN)nn3)CC2)nc(N2CCN(C(=O)[C@H](CC(N)=O)n3cc(C(N)[C@@H](C)CC)nn3)CC2)n1 (stereo partly drawn),1,-12,35*,-4,5,-1
